Data set [1] is described as follows: Drug metabolism in human liver microsomes assessed as oxidative N-dealkylation at 50 uM measured after 60 mins […] by LC-ESI/MS analysis. Format: ADME, Microsome. To be noted: 1 h.
Data set [2] can be described thus: Drug metabolism in Wistar Han rat liver microsomes assessed as aliphatic hydroxylation of paraffin linker at 50 uM measured after 60 mins […] by LC-ESI/MS analysis. Format: ADME, Microsome. The note with it: 1 h. For orientation: Liver microsomes are a subcellular fraction often used to study metabolism.
A short description of data set [3]: Thermodynamic solubility of compound in water after 24 hrs by LC-UV based shake flask method. The data set is classed as physicochemical. The note with it: buffer. The procedure, abridged:
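Thermodynamic water solubility measured by saturation shake flask, with the concentration of the saturated solution reported.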

For data set [4], the system named is Lymphocyte. Description: Genotoxicity in human primary lymphocytes in presence of S9 fraction by GreenScreen assay. Format: toxicity, cell-based.
The test system of data set [5] is TK6. Description: Genotoxicity in human TK6 cells in presence of S9 fraction by GreenScreen assay. The data set is classed as toxicity, cell-based.
Data set [6] deals with Lymphocyte. Nature of the data set: Genotoxicity in human primary lymphocytes assessed as induction of DNA damage up to 1000 uM by GreenScreen assay. Format: toxicity, cell-based.
A short description of data set [7]: Drug metabolism in Wistar Han rat liver microsomes assessed as pyridine N-oxidation at 50 uM measured after 60 mins […] by LC-ESI/MS analysis. The data set is classed as ADME, Microsome. To be noted: 1 h.
The nature of data set [8]: Drug metabolism in human liver microsomes assessed as pyridine N-oxidation at 50 uM measured after 60 mins […] by LC-ESI/MS analysis. To be noted: 1 h. The data set is classed as ADME, Microsome.
Data set [9] can be described thus: Drug metabolism in Wistar Han rat liver microsomes assessed as oxidative N-dealkylation at 50 uM measured after 60 mins […] by LC-ESI/MS analysis. The data set is classed as ADME, Microsome. The note with it: 1 h.
In data set [10] the test system is TK6. Nature of the data set: Genotoxicity in human TK6 cells assessed as induction of DNA damage up to 1000 uM by GreenScreen assay. The data set is classed as toxicity, cell-based.
Data set [11] is described as follows: Drug metabolism in human liver microsomes assessed as aliphatic hydroxylation of paraffin linker at 50 uM measured after 60 mins […] by LC-ESI/MS analysis. The data set is classed as ADME, Microsome. To be noted: 1 h.
Data set [12] is described as follows: Kinetic aqueous solubility of the compound in 80:20 PBS/acetonitrile solution at 200 uM by HTS assay. The note with it: buffer. The data set is classed as physicochemical.

The structures appear in SMILES notation.

In the case of `O=C(NCCCCCCCn1cc(-c2cccnc2)nn1)c1ccccc1-c1ccccc1`, the Drug metabolism entry in [1], in data set [2], in data set [7], in data set [8], in [9] and in data set [11] was “Metabolite_Detected” throughout. Further, in [3], the Therm_solubility entry is “Soluble”. Moreover, in [4], the LEC came to 125 µM. In data set [5], the MTC was 125 µM. Further, the Activity entry in data set [6] and in [10] was “Non-Toxic” throughout. For the same compound, the Kinetic_solubility entry in data set [12] was “Soluble”.

Values taken from ChEMBL document CHEMBL4359872, “Identification of potent triazolylpyridine nicotinamide phosphoribosyltransferase (NAMPT) inhibitors bearing a 1,2,3-triazole tail group” (Eur J Med Chem, 2019).
